Data from ChEMBL document CHEMBL1687727, “Distinct mode of interaction of a novel ketolide antibiotic that displays enhanced antimicrobial activity” (Antimicrob Agents Chemother, 2009).
≈ marks a conversion by molar mass, not a printed value. Calls of active or inactive are those of the source. The rule behind the calls is not given here.

Key:
Escherichia coli [1] = assay: Antimicrobial activity against chromosomal rrn allele deficient-Escherichia coli TA531 after 15 hrs; format: functional; details: TA531, 15 h
Outline: (§1)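 E. coli TA531 lacking chromosomal rrn alleles and carrying plasmid-borne wild-type, A2058G or U2609C 23S rRNA. Grown overnight in LB with 100 μg/ml ampicillin, diluted and regrown. MIC was the lowest concentration arresting culture growth.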

Escherichia coli [2] = assay: Antimicrobial activity against Escherichia coli TA531 harboring 23S rRNA A2058G mutant after 15 hrs; format: functional; details: TA531, 15 h; outline: as §1
Escherichia coli [3] = assay: Antimicrobial activity against Escherichia coli TA531 harboring 23S rRNA U2609C mutant after 15 hrs; format: functional; details: TA531, 15 h; outline: as §1
Escherichia coli K-12 [4] = assay: Binding affinity to Escherichia coli K-12 70S ribosome Pi complex assessed as inhibition of AcPhe-puromycin synthesis at 5 uM after 2 mins by liquid scintillation counting
Bacterial 70S ribosome = assay: Displacement of [14C]-erythromycin from Escherichia coli K-12 70S ribosome after 10 mins by competitive binding assay
Outline: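 Tight-coupled 70S ribosomes (0.20 μM final) in buffer A (20 mM HEPES-KOH pH 7.6, 4.5 mM Mg acetate, 150 mM NH4 acetate, polyamines). [14C]-erythromycin held constant at 0.6 μM (150 dpm/pmol) with increasing unlabeled competitor, 10 min at 37°C. Mixture was diluted in cold buffer and filtered through cellulose nitrate, which was washed twice and counted. KD was derived from a competition binding equation.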

Nucleic Acid [5] = assay: Binding affinity to Escherichia coli K-12 70S ribosome 23S rRNA A2062 mutant assessed as enhancement of DMS-induced modification of 23S rRNA domain V at nucleotides A2062 by primer extension analysis; format: nucleic-acid assay
Nucleic Acid [6] = assay: Binding affinity to Escherichia coli K-12 70S ribosome 23S rRNA A2062 mutant assessed as protection against DMS-induced modification of 23S rRNA domain II at nucleotides A752 and by primer extension analysis; format: nucleic-acid assay
Nucleic Acid [7] = assay: Binding affinity to Escherichia coli K-12 70S ribosome 23S rRNA assessed as protection against DMS-induced modification of 23S rRNA […] by primer extension analysis; format: nucleic-acid assay
Nucleic Acid [8] = assay: Binding affinity to Escherichia coli K-12 70S ribosome 23S rRNA assessed as protection against CMCT-induced modification of 23S rRNA […] by primer extension analysis; format: nucleic-acid assay
[9] = biological target: T1, Bacterial 70S ribosome (Bacteria) (UniProt P0A7V0+P60723+P0AG67+P0A7R5+P0A7R9+P0A7S3+P0A7S9+P0AG59+P0ADZ4+P0A7T3+P0AG63+P0A7T7+P0A7U3+P0A7U7+P68679+P0A7V3+P0A7V8+P0A7W1+P02358+P02359+P0A7W7+P0A7X3+P0A7J3+P0A7J7+P0AA10+P0ADY3+P02413+P0ADY7+P0AG44+P0C018+P0A7K6+P0A7L0+P0A7L3+P0AG48+P61175+P0ADZ0+P60624+P68919+P0A7L8+P0A7M2+P0A7M6+P60422+P0AG51+P0A7N1+P0A7M9+P0A7N4+P0A7N9+P0A7P5+P0A7Q1+Q2EEQ2+P0A7Q6+P60438+P62399+P0AG55+P0A7K2); assay: Inhibition of poly(A)-dependent synthesis of poly(Lys) using Escherichia coli K-12 70S ribosome at 20 uM after 1 hr by liquid scintillation counting
Outline: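 Poly(A)-programmed tight-coupled 70S ribosomes (0.5 μM) were preincubated 10 min at 37°C with antibiotic in buffer A. The mix held [3H]lysine (3 nmol, 500 dpm/pmol), bulk E. coli tRNA, 3 mM ATP, 1.5 mM GTP, 5 mM acetyl phosphate and S-100 fraction. Incubated 1 h at 37°C, followed by hot TCA (with 0.25% sodium wolframate) precipitation onto glass fiber filters and scintillation counting.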

Escherichia coli K-12 [10] = assay: Inhibition of poly(U)-dependent synthesis of poly(Phe) using Escherichia coli K-12 70S ribosome A2058 mutant at 50 uM after 1 hr by liquid scintillation counting
Escherichia coli K-12 [11] = assay: Inhibition of poly(U)-dependent synthesis of poly(Phe) using Escherichia coli K-12 70S ribosome U2609C mutant at 50 uM after 1 hr by liquid scintillation counting
Escherichia coli K-12 [12] = assay: Binding affinity to Escherichia coli K-12 70S ribosome Pi complex assessed as inhibition of AcPhe-puromycin synthesis at 10 uM after 2 mins by liquid scintillation counting
Outline: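 Pi complex: Ac[3H]Phe-tRNA bound at the P-site of MF-mRNA-programmed 70S ribosomes (0.3 μM ribosomes, 2.0 μM mRNA, 0.5 μM tRNA; buffer A, pH 7.6, 4.5 mM Mg2+; 37°C 15 min), free of unbound donor. Reacted with 1 mM puromycin at 37°C for 2 min, with or without 10 μM antibiotic. Duplicates.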

Escherichia coli K-12 [13] = assay: Binding affinity to Escherichia coli K-12 Pi complex of 70S ribosome Pi complex U2609C mutant assessed as blockade of tylosin-induced inhibition of AcPhe-puromycin synthesis at 10 uM after 2 mins by liquid scintillation counting
Outline: (§2)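 Pi complexes were formed on ribosomes carrying the A2058G or U2609C mutation (Ac[3H]Phe-tRNA at the P-site of MF-mRNA-programmed 70S; buffer A). Complexes were pre-exposed to antibiotic (final 10 μM) at 37°C for 2 min, then tylosin was added (final 5 μM). They were then reacted with 1 mM puromycin at 37°C for 2 min to measure AcPhe-puromycin formation.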

Escherichia coli K-12 [14] = assay: Binding affinity to Escherichia coli K-12 Pi complex of 70S ribosome Pi complex A2058G mutant assessed as blockade of tylosin-induced inhibition of AcPhe-puromycin synthesis at 10 uM after 2 mins by liquid scintillation counting; outline: as §2
Escherichia coli K-12 [15] = assay: Binding affinity to Escherichia coli K-12 70S ribosome Pi complex assessed as dissociation rate constant at 2 uM
[16] = biological target: T1, Bacterial 70S ribosome (Bacteria); assay: Inhibition of tRNA binding to Escherichia coli K-12 70S ribosome
[17] = biological target: T1, Bacterial 70S ribosome (Bacteria); assay: Inhibition of Escherichia coli K-12 70S ribosome dependent elongation factor G-dependent translocation
[18] = biological target: T1, Bacterial 70S ribosome (Bacteria); assay: Inhibition of Ptase activity of Escherichia coli K-12 70S ribosome
[19] = biological target: T1, Bacterial 70S ribosome (Bacteria); assay: Inhibition of poly(U)-dependent synthesis of poly(Phe) using Escherichia coli K-12 70S ribosome at 20 uM after 30 mins by liquid scintillation counting
Nucleic Acid [20] = assay: Binding affinity to Escherichia coli K-12 70S ribosome 23S rRNA U2609C mutant assessed as protection against DMS-induced modification of 23S rRNA domain V at nucleotides A2058 and A2059 by primer extension analysis
Nucleic Acid [21] = assay: Binding affinity to Escherichia coli K-12 70S ribosome 23S rRNA assessed as enhancement of DMS-induced modification of 23S rRNA domain II at nucleotides A752 by primer extension analysis; format: nucleic-acid assay
Outline: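 70S ribosomes (50 pmol) activated 5 min at 37°C in 20 mM HEPES/KOH pH 7.8, 20 mM MgCl2, 300 mM KCl. Antibiotic added in the same buffer for 10 min at 37°C, then cooled on ice. DMS modification followed, then SDS/EDTA buffer, phenol/chloroform extraction and ethanol precipitation of rRNA. Repeated up to four times.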

| SMILES | MIC (Escherichia coli [1]) | MIC (Escherichia coli [2]) | MIC (Escherichia coli [3]) | Kd (Bacterial 70S ribosome) | Activity (Nucleic Acid [7]) | Activity (Nucleic Acid [8]) | inhibition [9] | Activity (Escherichia coli K-12 [13]) | inhibition [19] | Activity (Nucleic Acid [20]) | further results |
| --- | --- | --- | --- | --- | --- | --- | --- | --- | --- | --- | --- |
| CC[C@H]1OC(=O)[C@H](C)C(=O)[C@H](C)[C@@H](O[C@@H]2O[C@H](C)C[C@H](N(C)C)[C@H]2O)[C@](C)(OC)C[C@@H](C)C(=O)[C@H](C)[C@H]2N(CCCCn3cnc(-c4cccnc4)c3)C(=O)O[C@]12C [TELITHROMYCIN] | 16 µg/mL (≈ 19.7 µM) | > 150 µg/mL | 64 µg/mL (≈ 78.8 µM) | – | – | – | – | – | – | – | – |
| CC[C@H]1OC(=O)C[C@@H](O)[C@H](C)[C@@H](O[C@@H]2O[C@H](C)[C@@H](O[C@H]3C[C@@](C)(O)[C@@H](O)[C@H](C)O3)[C@H](N(C)C)[C@H]2O)[C@@H](CC=O)C[C@@H](C)C(=O)/C=C/C(C)=C/[C@@H]1CO[C@@H]1O[C@H](C)[C@@H](O)[C@@H](OC)[C@H]1OC | – | – | – | – | – | – | – | – | – | – | Activity (Escherichia coli K-12 [4]): Active |
| C[C@H]1C(=O)O[C@H](CCNC(=O)Cc2cccc(-c3ccco3)c2)[C@@]2(C)OC(=O)N[C@@H]2[C@@H](C)C(=O)[C@H](C)C[C@@](C)(O)[C@H](O[C@@H]2O[C@H](C)C[C@H](N(C)C)C2O)[C@@H](C)C1=O (stereo partly specified) [KOSAN-1325] | 8 µg/mL (≈ 10 µM) | > 250 µg/mL | 8 µg/mL (≈ 10 µM) | 0.0075 µM | Active | Active | Active | Active | inactive | Active | Activity (Nucleic Acid [5]): Active; Activity (Nucleic Acid [6]): Active; inhibition (Escherichia coli K-12 [10]): inactive; inhibition (Escherichia coli K-12 [11]): Active; inhibition (Escherichia coli K-12 [12]): inactive; Activity (Escherichia coli K-12 [14]): Active; Kdiss (Escherichia coli K-12 [15]): 5e-05 s⁻¹; inhibition [16]: inactive; inhibition [17]: inactive; inhibition [18]: inactive |
| CC[C@H]1OC(=O)[C@H](C)[C@@H](O[C@H]2C[C@@](C)(OC)[C@@H](O)[C@H](C)O2)[C@H](C)[C@@H](O[C@@H]2O[C@H](C)C[C@H](N(C)C)[C@H]2O)[C@](C)(O)C[C@@H](C)C(=O)[C@H](C)[C@@H](O)[C@]1(C)O [ERYTHROMYCIN] | 128 µg/mL (≈ 174 µM) | > 500 µg/mL | 128 µg/mL (≈ 174 µM) | 0.015 µM | inactive | inactive | Active | Active | inactive | Active | Activity (Nucleic Acid [21]): Active; Activity (Escherichia coli K-12 [12]): inactive |
